Test results taken from ChEMBL document CHEMBL1629563, “Pharmacokinetic and safety evaluation of BILR 355, a second-generation nonnucleoside reverse transcriptase inhibitor, in healthy volunteers” (Antimicrob Agents Chemother, 2008).

Tests used:
[1] = Apparent oral clearance in healthy human at 25 mg, po administered as single dose; format: ADME, organism-based; conditions: in vivo
How it was run: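 Healthy male volunteers, six active plus two placebo per dose group, single oral dose in PEG solution with 200 ml water after overnight fast; breakfast 60 to 90 min post-dose. EDTA plasma sampled predose to 144 h. Assayed by validated LC-MS/MS after protein precipitation. Noncompartmental analysis, AUC by linear up/log down trapezoidal rule; Vss = CL/F·(MRTp.o. − 1/Ka).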

[2] = Renal clearance in healthy human at 87.5 mg, po administered as single dose coadministered with 100 mg of ritonavir by high-pressure liquid chromatography-tandem mass spectrometry/mass spectrometry method; format: ADME, organism-based, Kidney; conditions: in vivo, read-out: CL_renal (converted)
How it was run: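 Healthy male volunteers, fasted overnight, got one oral dose in PEG solution with 200 ml water. Ritonavir 100 mg was given 10 h before and again with the dose. Urine was collected quantitatively over 0–6, 6–24 and 24–72 h and stored at −20°C, then assayed by validated HPLC-MS/MS. CLR = amount excreted unchanged over an interval / plasma AUC over the same interval.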

[3] = system: Homo sapiens; assay: Toxicity in healthy human assessed as occurrence of diarrhea at 25 mg, po administered as single dose coadministered with 100 mg of ritonavir; format: organism-based; conditions: in vivo
[4] = Apparent volume of distribution in terminal phase in healthy human at 100 mg, po administered as single dose; format: ADME, organism-based; conditions: in vivo, read-out: Vz/F
How it was run: (§1)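 Single fasting oral dose of BILR 355 in PEG solution with 200 ml tap water, given to healthy males. Standard breakfast came 60-90 min after the dose. EDTA plasma was sampled predose to 144 h, stored below −18°C and assayed by LC-MS/MS after protein precipitation. Noncompartmental analysis gave Vz/F. Vss/F = CL/F·(MRTp.o. − 1/Ka), with Ka from compartmental modelling.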

[5] = Cmax in healthy human at 5 mg, po administered as single dose coadministered with 100 mg of ritonavir by high-pressure liquid chromatography-tandem mass spectrometry/mass spectrometry method; format: ADME, organism-based; design: dose 5 mg, route oral; conditions: in vivo
How it was run: (§2)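 Healthy male volunteers, fasted overnight, got one oral dose of BILR 355 in PEG solution with 200 ml water. Ritonavir 100 mg was given 10 h before and again with the dose. Plasma was sampled (EDTA) from predose to 144 h and assayed by validated LC-MS/MS. Cmax and Vz/F came from noncompartmental analysis. Vss/F = CL/F·(MRTp.o. − 1/Ka), with Ka from compartmental modelling.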

[6] = Apparent volume of distribution in terminal phase in healthy human at 12.5 mg, po administered as single dose; format: ADME, organism-based; conditions: in vivo, read-out: Vz/F; how it was run: as §1
[7] = Renal clearance in healthy human at 12.5 mg, po administered as single dose coadministered with 100 mg of ritonavir by high-pressure liquid chromatography-tandem mass spectrometry/mass spectrometry method; format: ADME, organism-based, Kidney; conditions: in vivo, read-out: CL_renal (converted)
[8] = system: Homo sapiens; assay: Ratio of half life in human at 25 mg, po in presence of 100 mg of ritonavir to half life in human at 25 mg, po; format: ADME, organism-based; conditions: in vivo
[9] = Apparent volume of distribution in terminal phase in healthy human at 25 mg, po administered as single dose; format: ADME, organism-based; conditions: in vivo, read-out: Vz/F; how it was run: as §1
[10] = Cmax in healthy human at 62.5 mg, po administered as single dose coadministered with 100 mg of ritonavir by high-pressure liquid chromatography-tandem mass spectrometry/mass spectrometry method; format: ADME, organism-based; design: dose 62.5 mg, route oral; conditions: in vivo; how it was run: as §2
[11] = system: Homo sapiens; assay: Toxicity in healthy human assessed as occurrence of fatigue at 75 mg, po administered as single dose coadministered with 100 mg of ritonavir; format: organism-based; conditions: in vivo
[12] = system: Homo sapiens; assay: Toxicity in high fat fed healthy human assessed as occurrence of diarrhea at 50 mg, po administered as single dose coadministered with 100 mg of ritonavir; format: organism-based; conditions: in vivo
[13] = system: Homo sapiens; assay: Toxicity in healthy human assessed as occurrence of palpitations at 1 mg, po administered as single dose relative to control; format: organism-based; conditions: in vivo
[14] = system: Homo sapiens; assay: Toxicity in healthy human assessed as occurrence of fatigue at 62.5 mg, po administered as single dose coadministered with 100 mg of ritonavir; format: organism-based; conditions: in vivo
[15] = Drug excretion in healthy human urine assessed as unchanged drug at 5 mg, po administered as single dose by high-pressure liquid chromatography-tandem mass spectrometry/mass spectrometry method; format: ADME, organism-based; conditions: read-out: Drug uptake
How it was run: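 Urine was collected by weight after one oral dose of BILR 355 in PEG solution in fasted healthy males. Intervals were predose blank, 0-6, 6-24 and 24-72 h, with the bladder voided before each. Aliquots were stored at −20°C and assayed by LC-MS/MS. fe = amount of unchanged drug excreted (Ae) as a percentage of the administered dose.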

[16] = system: Homo sapiens; assay: Toxicity in healthy human assessed as occurrence of neurological eyelid disorder at 25 mg, po administered as single dose relative to control; format: organism-based; conditions: in vivo
[17] = Apparent volume of distribution in terminal phase in healthy human at 75 mg, po administered as single dose coadministered with 100 mg of ritonavir; format: ADME, organism-based; conditions: in vivo, read-out: Vz/F; how it was run: as §2
[18] = Drug excretion in healthy human urine assessed as unchanged drug at 25 mg, po administered as single dose coadministered with 100 mg of ritonavir by high-pressure liquid chromatography-tandem mass spectrometry/mass spectrometry method; format: ADME, organism-based; conditions: read-out: Drug uptake
How it was run: (§3)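 Ritonavir 100 mg was given 10 h before and with one oral dose of BILR 355 in PEG solution. Urine was collected by weight as predose blank, then 0-6, 6-24 and 24-72 h, stored at −20°C and assayed by LC-MS/MS. fe = unchanged drug excreted (Ae) as a percentage of dose. Line 50: high-fat breakfast 30 min before dosing.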

[19] = system: Homo sapiens; assay: Toxicity in healthy human assessed as occurrence of maculopapular rash at 100 mg, po administered as single dose; format: organism-based; conditions: in vivo
[20] = system: Homo sapiens; assay: Toxicity in healthy human assessed as occurrence of neurological eyelid disorder at 5 mg, po administered as single dose relative to control; format: organism-based; conditions: in vivo
[21] = system: Homo sapiens; assay: Toxicity in healthy human assessed as occurrence of maculopapular rash at 37.5 mg, po administered as single dose coadministered with 100 mg of ritonavir; format: organism-based; conditions: in vivo
[22] = system: Homo sapiens; assay: Toxicity in healthy human assessed as occurrence of constipation at 50 mg, po administered as single dose relative to control; format: organism-based; conditions: in vivo
[23] = system: Homo sapiens; assay: Toxicity in healthy human assessed as occurrence of flatulence at 50 mg, po administered as single dose relative to control; format: organism-based; conditions: in vivo
[24] = system: Homo sapiens; assay: Ratio of Cmax in human at 75 mg, po in presence of 100 mg of ritonavir to Cmax in human at 75 mg, po; format: ADME, organism-based; conditions: in vivo
[25] = Renal clearance in healthy human at 50 mg, po administered as single dose coadministered with 100 mg of ritonavir by high-pressure liquid chromatography-tandem mass spectrometry/mass spectrometry method; format: ADME, organism-based, Kidney; conditions: in vivo, read-out: CL_renal (converted)
[26] = system: Homo sapiens; assay: Toxicity in healthy human assessed as occurrence of fatigue at 87.5 mg, po administered as single dose coadministered with 100 mg of ritonavir; format: organism-based; conditions: in vivo
[27] = Drug excretion in healthy human urine assessed as unchanged drug at 87.5 mg, po administered as single dose coadministered with 100 mg of ritonavir by high-pressure liquid chromatography-tandem mass spectrometry/mass spectrometry method; format: ADME, organism-based; conditions: read-out: Drug uptake; how it was run: as §3
[28] = Mean residence time in healthy human at 50 mg, po administered as single dose; format: ADME, organism-based; conditions: in vivo
[29] = system: Homo sapiens; assay: Toxicity in healthy human assessed as occurrence of increase in alanine aminotransferase level at 12.5 mg, po administered as single dose relative to control; format: organism-based; conditions: in vivo

CCN1c2ncc(CCOc3cc[n+]([O-])c4ccccc34)cc2C(=O)N(C)c2cccnc21 [BILR 355]
CL/F [1]: 3400 mL/min | CL renal [2]: 8.2 mL/min | Activity [3]: 0% | Vd/F [4]: 213 L | Cmax [5]: 25.3 ng/mL | Vd/F [6]: 1430 L | CL renal [7]: 7.3 mL/min | Ratio [8]: 3.3 | Vd/F [9]: 1040 L | Cmax [10]: 653 ng/mL | Activity [11]: 0% | Activity [12]: 0% | Activity [13]: 0% | Activity [14]: 0% | dose excreted [15]: 0.172% | Activity [16]: 0% | Vd/F [17]: 108 L | dose excreted [18]: 6.62% | Activity [19]: 0% | Activity [20]: 0% | Activity [21]: 16.7% | Activity [22]: 0% | Activity [23]: 0% | Ratio [24]: 2.3 | CL renal [25]: 4.87 mL/min | Activity [26]: 0% | dose excreted [27]: 5.96% | MRT [28]: 3.2 h | Activity [29]: 0%
